TbHK1 inh = Trypanosoma brucei hexokinase 1 inhibitors, primary screen, biochemical, G6PDH-coupled NADH absorbance, MLSCN library; hexokinase 1 [Trypanosoma brucei]; recombinant TbHK1, G6PDH-coupled NADH A340; inhibition, % at 10 µM; 220,000 compounds, 0.11% hits;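 active = inhibition of 50% or more in the single-dose primary screen; inactive = inhibition below 50%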
Dynein transport = inhibitors of GR-EGFP nuclear translocation, primary screen, dynein cargo transport inhibitor project, imaging, high-content, 3617.4 mouse cells; 220,000 compounds, 0.47% hits; AID 1381, 2008; z-score, hits read low; test concentration mostly 20 µM; stimulated with dexamethasone, 1 µM; active compounds read low;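 active = plate z-score of nuclear minus cytoplasmic receptor signal below a set negative limit, without overly bright fluorescence or cell loss, cut at about -3.5 in these data, passing the limit was not always enough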;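 also: z-score of nuclear minus cytoplasmic ring GR-EGFP intensity difference per well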
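medium = tetracycline-free induction medium containing charcoal-stripped FBS | probe or stimulus = dexamethasone, 1.0 µM final | timing = 48 h induction, then 1 h compound, then 30 min agonist, 37 °C | detection = automated 10x imaging of fixed Hoechst-stained cells | read-out basis = nuclear versus cytoplasmic GR-EGFP signal, averaged per well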
S1P3 antagonist = S1P3 receptor antagonists, primary screen, cell-based; Sphingosine 1-phosphate receptor 3 (Homo sapiens), Q99500; CHO S1P3 NFAT-BLA reporter, FRET fluorescence, antagonist mode; 170,000 compounds, 0.27% hits; inhibition, % at 4.98 µM;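 active = inhibition above the plate cutoff, the mean inhibition of test wells on that plate plus 3 SD, cut at about 28% in these data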;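 also: cells challenged with S1P at its EC80 of 0.8 µM; blue over green emission ratio from cleaved BLA substrate after 4 h stimulation; 0% = S1P-stimulated wells and 100% = unstimulated DMSO-only wells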
Target sequence (Q99500 whole entry, looked up): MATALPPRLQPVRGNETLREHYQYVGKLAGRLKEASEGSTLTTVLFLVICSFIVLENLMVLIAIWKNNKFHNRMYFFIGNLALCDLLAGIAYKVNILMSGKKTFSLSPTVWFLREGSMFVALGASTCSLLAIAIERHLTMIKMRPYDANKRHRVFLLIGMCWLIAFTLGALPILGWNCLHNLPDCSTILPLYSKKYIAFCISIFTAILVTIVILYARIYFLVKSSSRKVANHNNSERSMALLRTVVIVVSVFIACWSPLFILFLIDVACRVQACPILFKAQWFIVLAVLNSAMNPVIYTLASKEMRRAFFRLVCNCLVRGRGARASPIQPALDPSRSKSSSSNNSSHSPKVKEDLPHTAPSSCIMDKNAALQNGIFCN
S1P4 antagonist = S1P4 receptor antagonists, primary screen, cell-based | S1P4-expressing cells, antagonist mode, reporter read-out | inhibition, % at 4.98 µM | 220,000 compounds, 0.26% hits | AID 1510, 2009; in the data active = inhibition above about 29%;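 also: 0% = wells stimulated with agonist and 100% = vehicle wells without agonist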
S1P4 agonist = S1P4 receptor agonists, primary screen, cell-based | 220,000 compounds, 0.35% hits | AID 1509, 2009 | S1P4-expressing cell line, agonist reporter assay | activation, % at 4.98 µM; in the data active = activation above about 11%;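 also: 0% = DMSO vehicle and 100% = reference agonist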
Biofilm kill mix = clotrimazole potentiators killing C. albicans biofilm, primary screen, 4-compound mixtures; C. albicans biofilm persisters + clotrimazole, fluorescence viability; primary screen in compound mixtures of four per well; 120,000 compounds, 0.02% hits; inhibition, % at 7.6 µM;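 active = inhibition above 30.3% in the primary screen of four-compound pools, then above 30% when the compound was retested; inconclusive = passed the primary limit but could not be retested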;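 also: compounds exposed to preformed 24 h biofilms for 48 h; 0% = untreated biofilm control and 100% = clotrimazole plus chlorhexidine kill blank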
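Assay system: C. albicans biofilms / Medium: RPMI/MOPS medium, pH 7.0 / Schedule: biofilm formation 24 h, compound exposure 48 h, 37 °C / Measured by: Alamar Blue fluorescence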
Dynein inh conf = dynein cargo transport inhibitors, GR-EGFP translocation, confirmation, imaging, high-content imaging, GR-EGFP cells; shares compounds with Dynein transport; 3617.4 GR-EGFP nuclear translocation imaging, dexamethasone-induced; calls only at 20 µM; 1,000 compounds, 69% hits;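 active = inhibition of receptor movement into the nucleus at or above a set limit in both runs, with normal cell brightness and cell count; inconclusive = limit reached in only one run, brightness and count normal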;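 also: dexamethasone at 1 µM final in well for 30 min; nuclear minus cytoplasmic GR-EGFP mean intensity difference in channel 2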
Active calls of the source: *; i = inactive; ? = inconclusive; . = no result shown; + = active, no number. An excerpt weighted towards active compounds, which were near 1.3% of everything screened.

SMILES	TbHK1 inh	Dynein transport	S1P3 antagonist	S1P4 antagonist	S1P4 agonist	Biofilm kill mix	Dynein inh conf
CCOC(=O)C1C(=O)C=C(c2ccc(C)cc2)CC1c1ccccc1 (stereo not given)	5.9	0.13	8.3	-4.9	2.5	13.8	.
CC1=CC(=Nc2c(C)n(C)n(-c3ccccc3)c2=O)C=CC1=O	-23.7	-3.67*	-9.4	14.7	-0.8	22.4	+
O=c1c2ccccc2nc(/C=C/c2ccc([N+](=O)[O-])o2)n1CCCO	-20.6	-5.62*	.	1.5	-0.1	.	+
CN(C)C(=O)c1ccc(N/C=C(\C=O)c2nc3ccccc3o2)cc1	-33.6	2.1	-11.8	3.9	0.5	26.4	.
O=C(Nc1ccc(N2CCOCC2)c(Cl)c1)c1ccc([N+](=O)[O-])o1	-21.3	-4.48*	6.0	17.0	-1.3	8.7	+
O=C(NNC1=NCCC1)C1CC1	-8.6	-0.127	7.3	-1.2	2.1	14.2	.
CC1(c2ccccc2)NC(=O)N(N)C1=O (stereo not given)	-3.5	-0.141	-9.6	0.3	-1.0	2.1	.
Cc1ccc(Nc2nc(NCc3ccco3)c3ccccc3n2)cc1	-0.1	1.03	1.9	-18.1	2.1	19.3	.
O=C(COC(=O)c1cc(=O)[nH]c2ccccc12)Nc1nc(-c2ccccc2)cs1	-9.1	-0.545	1.2	-4.3	0.3	14.7	.
CN(C)Cc1nc2ccccc2c(=O)n1Cc1nc(-c2cccc([N+](=O)[O-])c2)cs1	3.1	-0.558	-11.6	-19.2	-0.5	13.5	.
CCc1ccc(-c2nc(CS(=O)CC(=O)O)c(C)o2)cc1 (stereo not given)	-6.8	-1.09	4.4	6.9	-0.8	19.1	.
CC(=O)N1CCN(c2ccc(NC(=O)c3ccc(Br)o3)cc2Cl)CC1	-1.3	0.556	-5.6	0.2	0.1	6.5	.
CCOC(=O)CC1C(=O)NCCN1c1nc2ccc(C)cn2c(=O)c1/C=C1\SC(=S)N(C(C)CC)C1=O (stereo not given)	-24.6	-3.65	13.0	-8.8	0.1	6.9	+
CC(C)N1CCN(Cc2ccc(C#CCCO)cc2)CC1CCO (stereo not given)	-4.0	0.278	0.9	-21.9	0.7	2.4	.
CCOc1ccc(-n2c(C)cc(C(=O)CCl)c2C)cc1	-3.0	-4.77*	9.8	8.9	-0.5	19.1	+
Cc1cc(N2CCOCC2)ccc1/C=C1\SC(=O)N(C(C)C)C1=O	2.1	1.18	.	-15.9	-0.3	.	.
Cc1ccc(-c2onc3ccc(C4OCCO4)cc23)cc1	-7.8	-0.0358	0.4	-0.2	1.3	3.4	.
CCOc1cc(/C=C/c2nc3cc(C)c(C)cc3s2)ccc1OCC(=O)N1CCOCC1	20.6	0.191	1.6	-4.9	1.2	4.0	.
CCOC(=O)Cn1nnc(-c2ccc([N+](=O)[O-])cc2)n1	2.4	0.602	0.8	-7.1	-1.5	27.5	.
CCCNC(=O)Cn1sc2nc(C)cc(C)c2c1=O	4.2	-4.78*	-1.9	-8.2	1.1	13.6	i
Cc1ccc(NC(=O)c2cc(N3C(=O)C=CC3=O)ccc2N2CCOCC2)cc1	-3.0	-4.87*	-29.9	-15.1	2.8	17.6	+
CCOC(=O)c1c(-c2ccc(C)o2)csc1NC(=O)CN1CCCCC1	3.4	-4.61*	10.2	4.1	-1.3	6.8	i
O=C(CC1SC2=NCCN2C1=O)Nc1ccc(Br)cc1 (stereo not given)	-0.9	0.0377	0.1	-5.8	0.2	.	.
C=CCNC(=S)Nc1ccc(N(C)C)cc1	-10.1	0.467	0.5	15.2	1.7	19.1	.
C=C(C)Cn1cnc2c(oc3nc4c(cc32)CCCC4)c1=O	-0.5	0.045	2.1	-4.1	-0.3	7.2	.
SMILES	TbHK1 inh	Dynein transport	S1P3 antagonist	S1P4 antagonist	S1P4 agonist	Biofilm kill mix	Dynein inh conf
CCOC(=O)COc1cccc2c(=O)n(CC(=O)NCc3ccccc3)ccc12	-4.7	-0.451	17.3	27.1	1.2	17.5	.
CCOc1ccc2[nH]c(=O)c(CN(CCN3CCCC3)C(=S)Nc3ccccc3OC)cc2c1	-8.6	-1.23	-4.0	-13.5	1.3	2.6	.
N#C/C(=C/c1ccc(N2CCCCCC2)o1)c1ccc(F)cc1	-13.6	-3.81	26.9	0.1	0.8	.	i
COc1ccc(-c2csc3nc(-c4cccnc4)nc(Cl)c23)cc1OC	-9.2	-4.43*	6.5	-6.8	0.3	11.2	+
COc1ccc(-c2cccc([C@H]3[C@@H]4C=CCC[C@@]4(C)C(=O)N3Cc3ccccc3)c2)cc1	-16.0	-3.6*	.	.	.	13.6	+
O=C(CS(=O)Cc1ccccc1Cl)Nc1ccccc1Cl (stereo not given)	-3.2	0.68	-10.6	-2.7	-0.9	10.8	.
O=C(CC1Sc2ncnn2C1=O)Nc1ccc(Br)cc1 (stereo not given)	1.2	-3.59*	-5.1	-9.5	0.0	.	i
Clc1nc(CN2CCCCC2)nc2sc3c(c12)CCCC3	5.2	-3.68*	-13.4	-0.1	-1.0	4.8	i
Cc1sc(NC(=O)CCl)c(C(=O)c2ccccc2)c1C	-0.3	-3.75*	.	-4.7	-4.3	.	+
CCN(CC)c1ccc(/C=N/NC(=O)c2cc(C)nc3ccccc23)cc1	-35.2	0.07	13.7	-5.0	2.8	12.2	.
CC1(C)OC(=O)C(=CNCC(O)c2ccccc2)C(=O)O1 (stereo not given)	20.6	-0.132	-3.6	-0.3	-0.3	.	.
O=S(=O)(CCN(CCS(=O)(=O)C(F)(F)F)CC1CCCO1)C(F)(F)F (stereo not given)	9.5	-4.11*	11.2	4.8	1.7	.	?
N/C(=C\C(=O)c1cc(Cl)ccc1O)C(Cl)(Cl)Cl	-12.2	-5.01*	-14.9	5.7	1.6	15.5	+
CCC1Oc2ccc(C)cc2N(CC(=O)N(Cc2cccnc2)Cc2ccc(C)o2)C1=O (stereo not given)	5.4	-3.7*	10.7	-3.6	-1.8	.	?
CCOC(=O)/C(C#N)=C\C1=C(N2CCOCC2)CC(C)(C)OC1	1.6	-1.06	-6.3	-0.3	0.4	14.1	.
CCN(CC)C(=S)Nc1ccc2nc3n(c(=O)c2c1)CCCCC3	6.0	3.28	4.8	1.2	8.4	21.9	.
O=[N+]([O-])/C=C/c1cc2ccccc2[nH]1	-14.3	-1.92	1.3	3.9	1.8	23.4	.
CCNc1ccc(Br)cc(C(=O)/C=C/c2c(Cl)cccc2Cl)c1=O	-2.7	-5.6	.	-7.7	0.1	18.0	+
